The source of these data is paper PMC4112162 (Biochimica et biophysica acta, 2014).

For test [1], the target named is T1, hCBS (human cystathionine β-synthase) (Homo sapiens, UniProt P35520).
T1 sequence (P35520 1-551): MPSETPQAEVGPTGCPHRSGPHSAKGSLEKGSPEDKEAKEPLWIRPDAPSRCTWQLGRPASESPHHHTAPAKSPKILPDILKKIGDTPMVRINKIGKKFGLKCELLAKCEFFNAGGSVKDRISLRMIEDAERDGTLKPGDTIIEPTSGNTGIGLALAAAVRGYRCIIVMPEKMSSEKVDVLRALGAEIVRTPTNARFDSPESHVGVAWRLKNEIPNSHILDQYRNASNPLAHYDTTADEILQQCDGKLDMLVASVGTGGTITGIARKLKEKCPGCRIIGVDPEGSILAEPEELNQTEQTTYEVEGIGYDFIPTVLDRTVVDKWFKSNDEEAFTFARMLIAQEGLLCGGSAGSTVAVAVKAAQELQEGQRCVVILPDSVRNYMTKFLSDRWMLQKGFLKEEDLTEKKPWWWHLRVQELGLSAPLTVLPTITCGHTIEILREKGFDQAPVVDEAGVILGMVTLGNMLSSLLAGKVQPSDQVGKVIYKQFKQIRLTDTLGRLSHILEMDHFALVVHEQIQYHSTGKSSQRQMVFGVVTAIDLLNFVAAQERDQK
Briefly: radioisotope CBS activity assay with L-[U-14C]serine. The class given is biochemical.

Test [2] deals with T1, hCBS (human cystathionine β-synthase). Briefly: isothermal titration calorimetry, two independent types of sites model. The class given is binding. In a few lines: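 Purified human CBS in 20 mM Hepes pH 7.4 titrated with SAM by ITC. Without salt: 8 μM tetramer, 50 injections of 0.7 mM SAM spaced 150 s. With 200 mM NaCl: 20 μM tetramer, 19 injections of 1.06 mM SAM spaced 250 s. Isotherms fitted to a two independent types of sites model; salt titrations repeated in four independent experiments.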

The target of test [3] is T2, Human cystathionine beta-synthase (human), P35520.
T2 chain: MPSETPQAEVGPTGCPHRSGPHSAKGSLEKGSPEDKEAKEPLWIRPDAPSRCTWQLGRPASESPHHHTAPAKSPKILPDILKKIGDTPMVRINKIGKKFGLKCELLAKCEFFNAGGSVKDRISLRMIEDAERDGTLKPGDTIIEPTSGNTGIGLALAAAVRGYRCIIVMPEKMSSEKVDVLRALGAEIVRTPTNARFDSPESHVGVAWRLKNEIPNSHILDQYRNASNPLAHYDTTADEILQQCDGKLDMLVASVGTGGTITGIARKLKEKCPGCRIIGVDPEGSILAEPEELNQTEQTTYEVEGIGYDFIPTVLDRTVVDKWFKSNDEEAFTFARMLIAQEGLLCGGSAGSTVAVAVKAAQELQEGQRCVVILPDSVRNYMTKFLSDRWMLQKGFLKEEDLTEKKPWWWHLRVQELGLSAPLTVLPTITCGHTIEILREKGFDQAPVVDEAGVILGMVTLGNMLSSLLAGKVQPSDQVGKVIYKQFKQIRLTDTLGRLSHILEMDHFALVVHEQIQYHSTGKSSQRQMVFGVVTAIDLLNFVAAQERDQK
Briefly: dynamic light scattering. The note with it: remark: other sources report otherwise.

Molecule `C[S+](CC[C@H](N)C(=O)O)C[C@H]1O[C@@H](n2cnc3c(N)ncnc32)[C@H](O)[C@@H]1O` (stereo partly drawn) [SAM] yielded an EC50 in test [1] of 3700 ± 200 nM. The molecule also gave a Kd in test [2] of 13 nM.

B1: Human cystathionine beta-synthase, P35520 1-551 (enzyme)
chain: MPSETPQAEVGPTGCPHRSGPHSAKGSLEKGSPEDKEAKEPLWIRPDAPSRCTWQLGRPASESPHHHTAPAKSPKILPDILKKIGDTPMVRINKIGKKFGLKCELLAKCEFFNAGGSVKDRISLRMIEDAERDGTLKPGDTIIEPTSGNTGIGLALAAAVRGYRCIIVMPEKMSSEKVDVLRALGAEIVRTPTNARFDSPESHVGVAWRLKNEIPNSHILDQYRNASNPLAHYDTTADEILQQCDGKLDMLVASVGTGGTITGIARKLKEKCPGCRIIGVDPEGSILAEPEELNQTEQTTYEVEGIGYDFIPTVLDRTVVDKWFKSNDEEAFTFARMLIAQEGLLCGGSAGSTVAVAVKAAQELQEGQRCVVILPDSVRNYMTKFLSDRWMLQKGFLKEEDLTEKKPWWWHLRVQELGLSAPLTVLPTITCGHTIEILREKGFDQAPVVDEAGVILGMVTLGNMLSSLLAGKVQPSDQVGKVIYKQFKQIRLTDTLGRLSHILEMDHFALVVHEQIQYHSTGKSSQRQMVFGVVTAIDLLNFVAAQERDQK
In the case of B1, the stoichiometry N in test [3] came to 4.
